High-throughput results deposited in PubChem by several laboratories.
Diaph inh CS – counter-screen for diaphorase-based assays: diaphorase inhibitors and chemical oxidizers | diaphorase resazurin-to-resorufin fluorescence, NADH, 16 min; bacterial (C. kluyveri) enzyme, not human | inhibition, % at 20 µM | 0.69% of 190,000 active | AID 1217;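 active = primary screen inhibition at 20 µM above a set limit, cut at about 50% in these data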;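 note: plate controls were DMSO with full reaction for no effect and wells lacking NADH for full effect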
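Test system: bacterial diaphorase enzyme (C. kluyveri); Quantity: 0.14 U/mL diaphorase, enzyme working solution; Times: reaction incubation of 16 min at room temperature; Measured by: fluorescence of resorufin formed from resazurin, Ex 544/Em 590 nm; Benchmarks: positive control minus NADH, DMSO neutral control.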
ATG4B inhibitor – inhibitors of human ATG4B cysteine protease; 0.51% of 340,000 active; inhibition, % at 8.33 µM; Q9Y4P1; ATG4B cleavage of LC3-PLA2, NBD-HPC fluorescence, 1 h; in the data active = inhibition above about 40%
Target sequence (Q9Y4P1 whole entry, looked up): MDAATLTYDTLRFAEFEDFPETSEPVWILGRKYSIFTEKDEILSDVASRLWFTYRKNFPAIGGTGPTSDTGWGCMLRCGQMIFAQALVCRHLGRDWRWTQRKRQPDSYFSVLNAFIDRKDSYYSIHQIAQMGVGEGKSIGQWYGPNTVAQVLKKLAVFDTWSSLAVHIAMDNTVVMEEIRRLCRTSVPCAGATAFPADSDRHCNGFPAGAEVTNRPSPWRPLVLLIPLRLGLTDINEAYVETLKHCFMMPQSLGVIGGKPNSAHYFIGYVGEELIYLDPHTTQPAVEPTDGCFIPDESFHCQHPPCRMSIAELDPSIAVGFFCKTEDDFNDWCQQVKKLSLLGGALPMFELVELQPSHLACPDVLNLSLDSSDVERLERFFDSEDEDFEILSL
Diaphorase act – counter-screen for diaphorase-based assays: diaphorase activators and chemical reducers. Diaphorase/resazurin coupled assay, resorufin fluorescence, 16 min; active compounds read high; 1 = vehicle wells, 0 = NADH-free wells. activation factor at 20 µM. 0.005% of 190,000 active;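 active = diaphorase activity raised at least twofold by the compound at 20 µM; inactive = activation factor below 2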
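Test system: Clostridium kluyveri diaphorase, purified enzyme. Buffer or medium: 50 mM HEPES pH 7.4 buffer plus MgCl2 and Tween 20. Also added: 0.114 mM NADH and 0.1 mM resazurin, final amounts. Dosing: compound 20 µM once, DMSO 1%. Schedule: 16 min enzyme reaction, ambient temperature. Detection: fluorescence of resorufin, 544 nm excitation, 590 nm emission.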
Fh CTSL1 inh – counter-screen for PFM18AAP inhibitors: inhibitors of F. hepatica cathepsin L1 | recombinant F. hepatica cathepsin L1, Z-Leu-Arg-MCA fluorescence | inhibition, % at 5.96 µM | 0.49% of 300,000 active | AID 1906;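 active = inhibition above the mean of all tested compounds plus 3 SD, set per screening campaign, cut at about 17% in these data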;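 note: 0% = plate median of test compound wells and 100% = 1 µM Z-Phe-Ala-diazomethylketone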
HKDC1 inh – blocks human hexokinase HKDC1 activity; Q2TB90; recombinant HKDC1, G6PDH/diaphorase resazurin coupled fluorescence; inhibition, % at 20 µM; 0.16% of 340,000 active; AID 493160;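 active = inhibition above about 35% when tested at 20 µM, limit read from the data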;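 note: plate controls were DMSO wells with enzyme for no effect and DMSO wells lacking enzyme for full effect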
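test system = in-house recombinant HK5 (HKDC1) enzyme | amount = HKDC1 at 5 µg/mL | control set = DMSO-enzyme wells negative, buffer-substituted wells positive | compound = one dose of 20 µM, 1% DMSO | schedule = reaction time 90 min, room temperature, protected from light | technique = resorufin fluorescence at 613 nm | reagent = glucose with 1 mM ATP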
ATG4B confirm – confirmation of human ATG4B inhibitors; shares compounds with ATG4B inhibitor; ATG4B protease fluorescent substrate cleavage assay; inhibition, % at 8.33 µM; 92% of 320 active; AID 504757; in the data active = inhibition above about 39%
PLA2 counter – PLA2 (human) inhibition in ATG4B counter-screen | inhibition, % at 8.33 µM | shares compounds with ATG4B inhibitor | 66% of 1,600 active | AID 588402 | purified PLA2, NBD-C6-HPC fluorescence, 45 min; in the data active = inhibition above about 50%
Target sequence (P04054 whole entry, looked up): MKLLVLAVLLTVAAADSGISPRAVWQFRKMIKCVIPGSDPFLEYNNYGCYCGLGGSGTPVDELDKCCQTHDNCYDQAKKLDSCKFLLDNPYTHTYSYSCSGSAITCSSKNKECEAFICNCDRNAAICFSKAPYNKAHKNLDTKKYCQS
* hit, by the source's call; · = no result given. Compounds with a hit are over-represented: about 1.4% of the library has one in this group of screens.

SMILES	Diaph inh CS	ATG4B inhibitor	Diaphorase act	Fh CTSL1 inh	HKDC1 inh	PLA2 counter	others
COc1cc(OC)cc(-c2nc3ccccc3c(=O)n2OC(=O)c2ccc(Br)cc2)c1	12	55*	0.9	2	29	29	ATG4B confirm=30
NC(=O)c1ccc(N2CCCCCC2)c([N+](=O)[O-])c1	-16	68*	1.2	-1	1	70*
COc1ccc(OC)c(CN2CCN(C(=O)c3cc(S(=O)(=O)N4CCOCC4)ccc3C)CC2)c1	·	2	·	·	-5	·
O=S(Cc1ccccc1)CC(O)(c1ccc(Cl)cc1)c1ccc(Cl)cc1 (stereo not given)	6	55*	0.9	2	-4	60*
CN1CCN(c2nc3ccccn3c(=O)c2C=C(C#N)C#N)CC1	·	-3	·	0	-5	·
N#Cc1ccc(OCc2nnc(SCC(=O)c3ccccc3)n2-c2ccccc2)cc1	28	46*	0.7	4	-4	57*
COCCn1c(SCC(=O)NN2C(=O)NC(C)(c3ccccc3)C2=O)nnc1-c1ccncc1 (stereo not given)	·	6	·	·	-6	·
COc1ccc(-c2noc(CCC(=O)N3CCN(c4ccccc4Br)CC3)n2)cc1	·	15	·	·	-4	·
O=C1CCCC2=C1C1(CCCCC1)N=C(Nc1nc3ccccc3o1)N2	20	66*	0.8	4	8	76*
COCc1cc(C)nc2sc(C(=O)Nc3ccccc3F)c(N)c12	·	-1	·	2	3	·
CC(C#N)Sc1ncnc2sc3c(c12)CCC3 (stereo not given)	2	49*	1	-2	2	48
Cc1ccc(-c2csc(NC(=O)c3ccccc3F)c2C(=O)O)cc1	·	55*	·	-3	14	58*
COc1ccc(C(C(=O)NC2CCCCC2)N(C(=O)CCl)c2ccc(C)cc2)cc1 (stereo not given)	-2	-2	1	12	9	·
O=C(Nc1cc2c(cc1C(=O)O)OCCCO2)c1ccc(C(F)(F)F)cc1	·	10	·	5	-3	·
Cc1ccc2[nH]c(=O)c(C(c3nnnn3CC3CCCO3)N3CCOCC3)cc2c1 (stereo not given)	14	7	0.9	2	11	·
CC(C)c1ccc(NC2CCCN(C(=O)c3cccs3)C2)cc1 (stereo not given)	·	76*	·	-1	2	73*
Cc1ccc(S(=O)(=O)CCC(=O)Nc2ccccc2C)cc1	·	9	·	2	-6	·
Cc1ccc(-c2[nH]nc3c2C(c2ccc(OC(=O)N4CCOCC4)cc2)C(C#N)=C(N)O3)cc1 (stereo not given)	27	43*	0.7	-4	-1	42	ATG4B confirm=78*
Cc1onc(-c2ccccc2)c1CNC(=O)Nc1cccc(Cl)c1	·	46*	·	-2	1	44	ATG4B confirm=73*
CC(=O)N1CCN(C(=O)c2ccco2)CC1	·	-12	·	2	-5	·
CC(C)NC(=O)c1onc(CSc2ccc(F)cc2)c1C(=O)NC(C)C	·	-9	·	0	-2	·
COc1cc2c(cc1NC(=O)C(C)Sc1ccc(NC(C)=O)cc1)oc1ccccc12 (stereo not given)	82*	44*	0.2	6	1	39	ATG4B confirm=91*
COc1cc(OC)c(C#N)c(S(=O)(=O)Cc2ccccc2)c1	11	-15	0.9	1	-2	·
CCn1cc(C(=O)OCC(=O)OC2CC(C)CCC2C(C)C)c(=O)c2ccc(C)nc21 (stereo not given)	22	71*	0.8	12	3	71*
O=C(NC1CCCC1)c1ccccc1OCc1ccccc1	15	66*	0.9	1	7	73*
SMILES	Diaph inh CS	ATG4B inhibitor	Diaphorase act	Fh CTSL1 inh	HKDC1 inh	PLA2 counter	others
CC(NC(=O)COC(=O)CCN1C(=O)C2CC=CCC2C1=O)c1ccc(Br)cc1 (stereo not given)	·	-3	·	·	4	·
CC(=O)N/C(=C\c1ccccc1)C(=O)OCc1cccc(S(=O)(=O)N(C)C)c1	·	-2	·	·	-3	·
COc1ccc(C2=NOC(Cn3nc(C(=O)NCc4cccc(Br)c4)cc3-c3ccccc3)C2)cc1 (stereo not given)	·	53*	·	·	-1	59*
O=C1NC(c2cccc3ccccc23)Nc2ccc(Cl)cc21 (stereo not given)	·	43*	·	·	1	59*
CC(=O)Nc1ccc(NC(=O)C(C)OC(=O)c2ccc3ccccc3n2)cc1 (stereo not given)	·	-1	·	·	2	·
CN1CCC2(CC1)N=C(c1ccc(F)cc1)C(=S)N2C(=O)c1ccc(C(C)(C)C)cc1	-2	45*	1	0	0	10
O=C(O)c1ccccc1NS(=O)(=O)c1ccc(NNC(=S)Nc2ccc(OC(F)F)cc2)c([N+](=O)[O-])c1	67*	51*	0.3	·	-9	64*
CCc1ccc(S(=O)(=O)Nc2ccc(O)c3c(=O)cc(-c4ccccc4Cl)oc23)cc1	·	33	·	0	2	·
COc1ccc(S(=O)(=O)Nc2ccccc2)cc1	·	-3	·	3	-3	·
CC1CCCN(C(=O)c2ccc(COc3ccccc3Br)cc2)C1 (stereo not given)	5	61*	1	4	-5	69*
O=C1NN(c2ccccc2)C(=O)/C1=C/c1ccc(Sc2cccc3ccccc23)o1	13	44*	0.9	6	19	32	ATG4B confirm=51*
COc1cccc(-c2ncc3ccccc3c2COC(=O)c2ccc(F)cc2)c1	·	1	·	·	2	·
O=C1c2ccccc2C(=O)N1CCCc1c[nH]c2ccc(Cl)cc12	17	53*	0.8	-1	0	50
CC(Sc1nc(C(F)(F)F)nc2ccccc12)C(=O)NC1CCCC1 (stereo not given)	·	-6	·	·	-4	·
O=C1/C(=C/c2ccc([N+](=O)[O-])cc2)CCc2ccccc21	·	·	·	1	·	·
CCc1ccc(S(=O)(=O)N2CCN(C(=O)C3CCN(C(C)=O)CC3)CC2)cc1	·	3	·	0	-4	·
O=C(Nc1cccc(Cl)c1N1CCCCC1)c1ccc2c(c1)OCCO2	23	36	0.8	2	-7	·
CCCCOc1ccc(C(=O)Oc2cccnc2)cc1	·	3	·	0	5	·
CSc1n[nH]c2nc3c(c(=O)n12)C1(CCCCC1)Cc1ccccc1-3	·	42*	·	-3	3	33	ATG4B confirm=46*
C#Cc1ccc([C@@H]2C=C(C(=O)O)O[C@H](OCC)[C@H]2CCCO)cc1	·	59*	·	-1	-6	72*
CCOC(=O)C1=C(c2ccccc2)NC(SCC(=O)Nc2cccc(C)c2)=C(C#N)C1c1ccco1 (stereo not given)	26	48*	0.7	3	9	55*
CN(C)C(=O)c1ccccc1NC(=O)Cc1cccc2ccccc12	·	4	·	-6	5	·
